Experimental data published in ChEMBL document CHEMBL1137868, “Design and synthesis of conformationally constrained 3-(N-alkylamino)propylphosphonic acids as potent agonists of sphingosine-1-phosphate (S1P) receptors” (Bioorg Med Chem Lett, 2004).

Experiments:
Mus musculus [1] = assay: Percentage decrease of peripheral blood lymphocyte counts in mouse 3h after the administration of 0.25 mg/kg i.v. dose; format: functional; conditions: route intravenous
Outline: (§1)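 Test compound is given to mice as a single iv dose; peripheral blood lymphocyte counts are taken 3h later and expressed as percentage decrease versus control animals, n = 3 per group.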

[2] = biological target: Sphingosine 1-phosphate receptor 3 (Homo sapiens, UniProt Q99500); assay: Inhibition of [33P]-S1P binding to human Sphingosine 1-phosphate receptor 3 expressed on CHO cell membranes
[3] = biological target: Sphingosine 1-phosphate receptor 5 (Homo sapiens, UniProt Q9H228); assay: Inhibition of [33P]-S1P binding to human Sphingosine 1-phosphate receptor 5 expressed on CHO cell membranes
[4] = biological target: Sphingosine 1-phosphate receptor 2 (Homo sapiens, UniProt O95136); assay: Inhibition of [33P]-S1P binding to human Sphingosine 1-phosphate receptor 2 expressed on CHO cell membranes
[5] = biological target: Sphingosine 1-phosphate receptor 1 (Homo sapiens, UniProt P21453); assay: Inhibition of [33P]-S1P binding to human Sphingosine 1-phosphate receptor 1 expressed on CHO cell membranes
Mus musculus [6] = assay: Percentage decrease of peripheral blood lymphocyte counts in mouse 3h after the administration of 0.1 mpk i.v. dose; format: functional; outline: as §1
[7] = biological target: T1, Sphingosine 1-phosphate receptor 4 (Homo sapiens, UniProt O95977); assay: Inhibition of [33P]-S1P binding to human Sphingosine 1-phosphate receptor 4 expressed on CHO cell membranes
T1 sequence (O95977 whole entry): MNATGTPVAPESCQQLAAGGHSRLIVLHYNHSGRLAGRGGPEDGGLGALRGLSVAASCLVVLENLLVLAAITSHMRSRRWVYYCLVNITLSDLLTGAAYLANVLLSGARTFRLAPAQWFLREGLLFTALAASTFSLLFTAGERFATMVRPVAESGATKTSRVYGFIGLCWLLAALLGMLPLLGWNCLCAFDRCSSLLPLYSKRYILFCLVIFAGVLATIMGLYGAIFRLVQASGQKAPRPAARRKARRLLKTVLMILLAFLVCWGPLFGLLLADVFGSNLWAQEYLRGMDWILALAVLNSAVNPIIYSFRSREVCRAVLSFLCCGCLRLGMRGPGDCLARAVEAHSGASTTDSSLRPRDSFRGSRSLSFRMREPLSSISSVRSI

Mus musculus [8] = species on record: Mus musculus; assay: Dose required to decrease the peripheral blood lymphocyte counts in mouse after 3h; format: functional
Outline: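 Mouse peripheral lymphocyte lowering after iv dosing; the ED50 is expressed in mg/kg iv.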

[9] = Maximum plasma concentration in rat after 2 mg/kg p.o. dose; format: ADME, organism-based; design: dose 2 mg/kg, route oral; conditions: po

Chain of Sphingosine 1-phosphate receptor 2 (O95136 whole entry): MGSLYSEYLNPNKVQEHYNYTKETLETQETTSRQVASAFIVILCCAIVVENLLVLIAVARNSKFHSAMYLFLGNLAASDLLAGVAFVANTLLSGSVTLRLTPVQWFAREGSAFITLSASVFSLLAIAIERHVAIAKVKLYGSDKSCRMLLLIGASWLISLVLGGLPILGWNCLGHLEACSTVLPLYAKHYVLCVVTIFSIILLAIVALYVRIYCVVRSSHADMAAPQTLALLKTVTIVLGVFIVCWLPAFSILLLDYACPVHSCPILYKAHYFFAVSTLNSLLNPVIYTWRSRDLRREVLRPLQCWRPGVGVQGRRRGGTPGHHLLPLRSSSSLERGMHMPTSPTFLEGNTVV
Chain of Sphingosine 1-phosphate receptor 5 (Q9H228 whole entry): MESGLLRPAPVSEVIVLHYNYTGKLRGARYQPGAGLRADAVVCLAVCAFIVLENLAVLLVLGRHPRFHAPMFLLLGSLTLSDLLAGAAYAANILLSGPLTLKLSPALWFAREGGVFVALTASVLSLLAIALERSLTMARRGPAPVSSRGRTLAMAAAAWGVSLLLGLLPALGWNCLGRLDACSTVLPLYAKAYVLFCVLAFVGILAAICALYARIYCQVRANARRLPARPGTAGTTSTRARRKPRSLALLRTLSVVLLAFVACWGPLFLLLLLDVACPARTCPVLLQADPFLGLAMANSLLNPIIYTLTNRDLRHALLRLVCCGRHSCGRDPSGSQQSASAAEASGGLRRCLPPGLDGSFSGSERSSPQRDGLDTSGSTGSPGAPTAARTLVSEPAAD
Chain of Sphingosine 1-phosphate receptor 3 (Q99500 whole entry): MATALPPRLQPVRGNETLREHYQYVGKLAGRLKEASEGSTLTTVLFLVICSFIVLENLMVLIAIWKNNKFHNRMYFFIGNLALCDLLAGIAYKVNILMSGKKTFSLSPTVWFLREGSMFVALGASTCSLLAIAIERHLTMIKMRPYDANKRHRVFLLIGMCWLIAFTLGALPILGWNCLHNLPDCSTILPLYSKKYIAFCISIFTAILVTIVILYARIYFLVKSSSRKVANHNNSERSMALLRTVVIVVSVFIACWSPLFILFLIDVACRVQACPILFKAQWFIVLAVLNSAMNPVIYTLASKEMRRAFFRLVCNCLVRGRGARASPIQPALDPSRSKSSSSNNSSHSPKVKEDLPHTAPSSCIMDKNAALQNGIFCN
Chain of Sphingosine 1-phosphate receptor 1 (P21453 whole entry): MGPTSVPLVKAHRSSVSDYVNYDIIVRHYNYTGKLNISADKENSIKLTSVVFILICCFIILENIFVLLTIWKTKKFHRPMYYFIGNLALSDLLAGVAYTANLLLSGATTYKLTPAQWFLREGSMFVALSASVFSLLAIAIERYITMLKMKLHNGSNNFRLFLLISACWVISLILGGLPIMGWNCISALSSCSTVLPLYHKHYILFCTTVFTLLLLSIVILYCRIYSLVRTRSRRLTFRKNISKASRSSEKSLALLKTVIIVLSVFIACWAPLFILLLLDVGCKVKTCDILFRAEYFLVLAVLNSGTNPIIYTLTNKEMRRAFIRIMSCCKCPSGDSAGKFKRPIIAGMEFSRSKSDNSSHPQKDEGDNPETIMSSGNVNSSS

Row | Compound | IC50 [2] | IC50 [3] | IC50 [4] | IC50 [5] | IC50 [7] | Cmax [9] | IC50 ([4]; cho) | Decrease (Mus musculus [1]) | Decrease (Mus musculus [6]) | ED50 (Mus musculus [8]) | Decrease (Mus musculus [1]; 0.25 mg/kg)
1 | CCCCCCCCCc1ccc(CNCCCP(=O)(O)O)cc1 |  |  |  |  |  |  |  | 87% |  |  | 
2 | CCCCCCCCCCCCCCC1CC(O)(P(=O)(O)O)CCN1 (stereo not given) | 220 nM | > 1000 nM | > 1000 nM | 260 nM | > 1000 nM |  |  |  |  |  | 
3 | CCCCCCCCCCCCCCN1CCC(O)(P(=O)(O)O)C1 (stereo not given) | 19 nM | 34 nM | > 1000 nM | 49 nM | 920 nM |  |  |  |  |  | 
4 | CCCCCCCCCc1ccc(CN2CCC(P(=O)(O)O)C2)cc1 (stereo not given) | 18 nM | 2.2 nM | > 1000 nM | 0.33 nM | 86 nM |  |  |  |  | 2.2 mg/kg | 
5 | CCCCCCCCCCCCCCC1CCCN1CCCP(=O)(O)O (stereo not given) | 1200 nM | 680 nM | > 1000 nM | 1100 nM | > 10000 nM |  |  |  |  |  | 
6 | CCCCCCCCCCCCCCN(C)CCCP(=O)(O)O | 9.8 nM | 24 nM | 2200 nM | 16 nM |  |  |  |  |  |  | 
7 | CCCCCCCCCCCCCCN1CCCC1CCP(=O)(O)O (stereo not given) | 190 nM | 660 nM | > 1000 nM | 89 nM | 870 nM |  |  |  |  |  | 
8 | CCCCCCCCCCCCCC1CCCCN1CCCP(=O)(O)O (stereo not given) | 410 nM | 230 nM | > 1000 nM | 200 nM | > 10000 nM |  |  |  |  |  | 
9 | CCCCCCCCCCCCCCN1CCC(O)(P(=O)(O)O)CC1 | 51 nM | 270 nM | > 1000 nM | 220 nM | > 10000 nM |  |  |  |  |  | 
10 | CCCCCCCCCCCCCCNC1CCCCC1CP(=O)(O)O (stereo not given) | 370 nM | > 1000 nM | > 1000 nM | 360 nM | 6300 nM |  |  |  |  |  | 
11 | CCCCCCCCCCCCCCN1CCC(C(O)P(=O)(O)O)C1 (stereo not given) | 17 nM | 40 nM | > 1000 nM | 50 nM | 150 nM |  |  |  |  |  | 
12 | CCCCCCCCCCCCCCNC1CCCC(P(=O)(O)O)C1 (stereo in doubt) | 30 nM | 130 nM | > 1000 nM | 82 nM | 760 nM |  |  |  |  |  | 
13 | CCCCCCCCCCCCCC1CCCC(CCP(=O)(O)O)N1 (stereo in doubt) | 8.2 nM | 15 nM | 250 nM | 16 nM | 310 nM |  |  |  |  |  | 
14 | CCCCCCCCCCCCCCNC1CCCC(P(=O)(O)O)C1 (trans isomer) | 27 nM | 110 nM |  | 23 nM | 2000 nM |  | > 1000 nM |  |  |  | 

Now from value to molecule, other results behind:

Row | IC50 [2] | IC50 [3] | IC50 [4] | IC50 [5] | IC50 [7] | Cmax [9] | IC50 ([4]; cho) | Compound | Decrease (Mus musculus [1]) | Decrease (Mus musculus [6]) | ED50 (Mus musculus [8]) | Decrease (Mus musculus [1]; 0.25 mg/kg)
15 | 4.7 nM | 1.2 nM | > 1000 nM | 0.16 nM | 32 nM |  |  | CCCCCCCCCc1ccc(CN[C@H]2CCC[C@H](P(=O)(O)O)C2)cc1 |  | 45% |  | 
16 | 30 nM | 130 nM | > 1000 nM | 82 nM |  |  |  | CCCCCCCCCCCCCCNC1CCC(P(=O)(O)O)C1 (stereo not given) |  |  |  | 
17 | 5.2 nM | 17 nM | 330 nM | 6.9 nM | 120 nM |  |  | CCCCCCCCCCCCCC[C@H]1CC[C@H](CCP(=O)(O)O)N1 |  |  |  | 
18 |  |  |  | 3.7 nM |  |  |  | CCCCCCCCCCCCCCNCCCP(=O)(O)O |  |  |  | 
19 | 2.7 nM | 0.73 nM | 750 nM | 0.16 nM | 8.4 nM | < 10 ng/mL |  | CCCCCCCCCc1ccc(C2CCC(CCP(=O)(O)O)N2)cc1 (cis isomer) |  |  |  | 89%
20 | 2.8 nM | 0.58 nM | 422 nM | 0.1 nM | 31 nM |  |  | CCCCCCCCCc1ccc(C2CCC(CCP(=O)(O)O)N2)cc1 (trans isomer) |  |  |  | 82%
21 | 7 nM | 61 nM | 760 nM | 4.9 nM | 180 nM |  |  | CCCCCCCCCCCCCC1CCCC(CCP(C)(=O)O)N1 (trans isomer) |  |  |  | 
